This note sets out measurements from ChEMBL document CHEMBL3046867, “Bioactive ryanoids from nucleophilic additions to 4,12-seco-4,12-dioxoryanodine” (J Med Chem, 1993).

Each structure is given as a SMILES string.

Assay [1] concerns Musca domestica. Kind of assay: Toxicity against SCR-susceptible Musca domestica (house fly) assessed as mortality compound administered by intrathoracic injection 1 to 2 hr after piperonyl butoxide treatment measured 24 hr post compound treatment relative to ryanodine. In kind it is functional.
Assay [2] deals with Ryanodine receptor 1 (Oryctolagus cuniculus) (UniProt P11716). Nature of the assay: Displacement of [3H]ryanodine from Ca2+-ryanodine receptor in Oryctolagus cuniculus (rabbit) skeletal muscle sarcoplasmic reticulum after 2 hr by competitive inhibition assay relative to ryanodine. In outline: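 No ATP. […] Ryanoid given in DMSO (1% final). Glass-fiber filtration; three washes with ice-cold buffer a using Tris HCl instead of Hepes. Nonspecific binding with 10 μM dehydroryanodine. IC50 calculated by LIGAND; duplicate experiments.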

The target in assay [3] is Ryanodine receptor 3 (Mus musculus) (UniProt A2AGL3). Kind of assay: Binding affinity to ryanodine receptor in Mus musculus albino Swiss-Webster (mouse) brain relative to ryanodine.
The subject of assay [4] is Musca domestica. Nature of the assay: Toxicity against SCR-susceptible Musca domestica (house fly) assessed as immobility compound administered by intrathoracic injection 1 to 2 hr after piperonyl butoxide treatment measured 4 hr post compound treatment relative to ryanodine. In kind it is functional. An outline of the steps:
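Adult female flies pretreated with piperonyl butoxide (5 μg in 0.5 μL acetone, ventral abdomen); 1-2 h later, 0.22 μL ryanoid in DMSO injected into the thorax. Knockdown scored at 4 h and KD50 derived. Ten flies per dose, 1.50-2-fold dose steps, two or more experiments (or single determinations where estimated).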

Assay [5] concerns the target Ryanodine receptor 1 (Oryctolagus cuniculus) (UniProt P11716). Nature of the assay: Displacement of [3H]ryanodine from Ca2+-ryanodine receptor in Oryctolagus cuniculus (rabbit) skeletal muscle sarcoplasmic reticulum after 1 hr by competitive inhibition assay in presence of ATP relative to ryanodine. An outline of the steps:
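Unlabeled ryanoid introduced in DMSO (1% final) before incubation. Filtration, washes in 150 mM KCl/10 mM Hepes pH 7.4. Nonspecific binding: 10 μM dehydroryanodine. IC50 from LIGAND; duplicate experiments.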

Ryanodine receptor 1 (Oryctolagus cuniculus), sequence (P11716 whole entry): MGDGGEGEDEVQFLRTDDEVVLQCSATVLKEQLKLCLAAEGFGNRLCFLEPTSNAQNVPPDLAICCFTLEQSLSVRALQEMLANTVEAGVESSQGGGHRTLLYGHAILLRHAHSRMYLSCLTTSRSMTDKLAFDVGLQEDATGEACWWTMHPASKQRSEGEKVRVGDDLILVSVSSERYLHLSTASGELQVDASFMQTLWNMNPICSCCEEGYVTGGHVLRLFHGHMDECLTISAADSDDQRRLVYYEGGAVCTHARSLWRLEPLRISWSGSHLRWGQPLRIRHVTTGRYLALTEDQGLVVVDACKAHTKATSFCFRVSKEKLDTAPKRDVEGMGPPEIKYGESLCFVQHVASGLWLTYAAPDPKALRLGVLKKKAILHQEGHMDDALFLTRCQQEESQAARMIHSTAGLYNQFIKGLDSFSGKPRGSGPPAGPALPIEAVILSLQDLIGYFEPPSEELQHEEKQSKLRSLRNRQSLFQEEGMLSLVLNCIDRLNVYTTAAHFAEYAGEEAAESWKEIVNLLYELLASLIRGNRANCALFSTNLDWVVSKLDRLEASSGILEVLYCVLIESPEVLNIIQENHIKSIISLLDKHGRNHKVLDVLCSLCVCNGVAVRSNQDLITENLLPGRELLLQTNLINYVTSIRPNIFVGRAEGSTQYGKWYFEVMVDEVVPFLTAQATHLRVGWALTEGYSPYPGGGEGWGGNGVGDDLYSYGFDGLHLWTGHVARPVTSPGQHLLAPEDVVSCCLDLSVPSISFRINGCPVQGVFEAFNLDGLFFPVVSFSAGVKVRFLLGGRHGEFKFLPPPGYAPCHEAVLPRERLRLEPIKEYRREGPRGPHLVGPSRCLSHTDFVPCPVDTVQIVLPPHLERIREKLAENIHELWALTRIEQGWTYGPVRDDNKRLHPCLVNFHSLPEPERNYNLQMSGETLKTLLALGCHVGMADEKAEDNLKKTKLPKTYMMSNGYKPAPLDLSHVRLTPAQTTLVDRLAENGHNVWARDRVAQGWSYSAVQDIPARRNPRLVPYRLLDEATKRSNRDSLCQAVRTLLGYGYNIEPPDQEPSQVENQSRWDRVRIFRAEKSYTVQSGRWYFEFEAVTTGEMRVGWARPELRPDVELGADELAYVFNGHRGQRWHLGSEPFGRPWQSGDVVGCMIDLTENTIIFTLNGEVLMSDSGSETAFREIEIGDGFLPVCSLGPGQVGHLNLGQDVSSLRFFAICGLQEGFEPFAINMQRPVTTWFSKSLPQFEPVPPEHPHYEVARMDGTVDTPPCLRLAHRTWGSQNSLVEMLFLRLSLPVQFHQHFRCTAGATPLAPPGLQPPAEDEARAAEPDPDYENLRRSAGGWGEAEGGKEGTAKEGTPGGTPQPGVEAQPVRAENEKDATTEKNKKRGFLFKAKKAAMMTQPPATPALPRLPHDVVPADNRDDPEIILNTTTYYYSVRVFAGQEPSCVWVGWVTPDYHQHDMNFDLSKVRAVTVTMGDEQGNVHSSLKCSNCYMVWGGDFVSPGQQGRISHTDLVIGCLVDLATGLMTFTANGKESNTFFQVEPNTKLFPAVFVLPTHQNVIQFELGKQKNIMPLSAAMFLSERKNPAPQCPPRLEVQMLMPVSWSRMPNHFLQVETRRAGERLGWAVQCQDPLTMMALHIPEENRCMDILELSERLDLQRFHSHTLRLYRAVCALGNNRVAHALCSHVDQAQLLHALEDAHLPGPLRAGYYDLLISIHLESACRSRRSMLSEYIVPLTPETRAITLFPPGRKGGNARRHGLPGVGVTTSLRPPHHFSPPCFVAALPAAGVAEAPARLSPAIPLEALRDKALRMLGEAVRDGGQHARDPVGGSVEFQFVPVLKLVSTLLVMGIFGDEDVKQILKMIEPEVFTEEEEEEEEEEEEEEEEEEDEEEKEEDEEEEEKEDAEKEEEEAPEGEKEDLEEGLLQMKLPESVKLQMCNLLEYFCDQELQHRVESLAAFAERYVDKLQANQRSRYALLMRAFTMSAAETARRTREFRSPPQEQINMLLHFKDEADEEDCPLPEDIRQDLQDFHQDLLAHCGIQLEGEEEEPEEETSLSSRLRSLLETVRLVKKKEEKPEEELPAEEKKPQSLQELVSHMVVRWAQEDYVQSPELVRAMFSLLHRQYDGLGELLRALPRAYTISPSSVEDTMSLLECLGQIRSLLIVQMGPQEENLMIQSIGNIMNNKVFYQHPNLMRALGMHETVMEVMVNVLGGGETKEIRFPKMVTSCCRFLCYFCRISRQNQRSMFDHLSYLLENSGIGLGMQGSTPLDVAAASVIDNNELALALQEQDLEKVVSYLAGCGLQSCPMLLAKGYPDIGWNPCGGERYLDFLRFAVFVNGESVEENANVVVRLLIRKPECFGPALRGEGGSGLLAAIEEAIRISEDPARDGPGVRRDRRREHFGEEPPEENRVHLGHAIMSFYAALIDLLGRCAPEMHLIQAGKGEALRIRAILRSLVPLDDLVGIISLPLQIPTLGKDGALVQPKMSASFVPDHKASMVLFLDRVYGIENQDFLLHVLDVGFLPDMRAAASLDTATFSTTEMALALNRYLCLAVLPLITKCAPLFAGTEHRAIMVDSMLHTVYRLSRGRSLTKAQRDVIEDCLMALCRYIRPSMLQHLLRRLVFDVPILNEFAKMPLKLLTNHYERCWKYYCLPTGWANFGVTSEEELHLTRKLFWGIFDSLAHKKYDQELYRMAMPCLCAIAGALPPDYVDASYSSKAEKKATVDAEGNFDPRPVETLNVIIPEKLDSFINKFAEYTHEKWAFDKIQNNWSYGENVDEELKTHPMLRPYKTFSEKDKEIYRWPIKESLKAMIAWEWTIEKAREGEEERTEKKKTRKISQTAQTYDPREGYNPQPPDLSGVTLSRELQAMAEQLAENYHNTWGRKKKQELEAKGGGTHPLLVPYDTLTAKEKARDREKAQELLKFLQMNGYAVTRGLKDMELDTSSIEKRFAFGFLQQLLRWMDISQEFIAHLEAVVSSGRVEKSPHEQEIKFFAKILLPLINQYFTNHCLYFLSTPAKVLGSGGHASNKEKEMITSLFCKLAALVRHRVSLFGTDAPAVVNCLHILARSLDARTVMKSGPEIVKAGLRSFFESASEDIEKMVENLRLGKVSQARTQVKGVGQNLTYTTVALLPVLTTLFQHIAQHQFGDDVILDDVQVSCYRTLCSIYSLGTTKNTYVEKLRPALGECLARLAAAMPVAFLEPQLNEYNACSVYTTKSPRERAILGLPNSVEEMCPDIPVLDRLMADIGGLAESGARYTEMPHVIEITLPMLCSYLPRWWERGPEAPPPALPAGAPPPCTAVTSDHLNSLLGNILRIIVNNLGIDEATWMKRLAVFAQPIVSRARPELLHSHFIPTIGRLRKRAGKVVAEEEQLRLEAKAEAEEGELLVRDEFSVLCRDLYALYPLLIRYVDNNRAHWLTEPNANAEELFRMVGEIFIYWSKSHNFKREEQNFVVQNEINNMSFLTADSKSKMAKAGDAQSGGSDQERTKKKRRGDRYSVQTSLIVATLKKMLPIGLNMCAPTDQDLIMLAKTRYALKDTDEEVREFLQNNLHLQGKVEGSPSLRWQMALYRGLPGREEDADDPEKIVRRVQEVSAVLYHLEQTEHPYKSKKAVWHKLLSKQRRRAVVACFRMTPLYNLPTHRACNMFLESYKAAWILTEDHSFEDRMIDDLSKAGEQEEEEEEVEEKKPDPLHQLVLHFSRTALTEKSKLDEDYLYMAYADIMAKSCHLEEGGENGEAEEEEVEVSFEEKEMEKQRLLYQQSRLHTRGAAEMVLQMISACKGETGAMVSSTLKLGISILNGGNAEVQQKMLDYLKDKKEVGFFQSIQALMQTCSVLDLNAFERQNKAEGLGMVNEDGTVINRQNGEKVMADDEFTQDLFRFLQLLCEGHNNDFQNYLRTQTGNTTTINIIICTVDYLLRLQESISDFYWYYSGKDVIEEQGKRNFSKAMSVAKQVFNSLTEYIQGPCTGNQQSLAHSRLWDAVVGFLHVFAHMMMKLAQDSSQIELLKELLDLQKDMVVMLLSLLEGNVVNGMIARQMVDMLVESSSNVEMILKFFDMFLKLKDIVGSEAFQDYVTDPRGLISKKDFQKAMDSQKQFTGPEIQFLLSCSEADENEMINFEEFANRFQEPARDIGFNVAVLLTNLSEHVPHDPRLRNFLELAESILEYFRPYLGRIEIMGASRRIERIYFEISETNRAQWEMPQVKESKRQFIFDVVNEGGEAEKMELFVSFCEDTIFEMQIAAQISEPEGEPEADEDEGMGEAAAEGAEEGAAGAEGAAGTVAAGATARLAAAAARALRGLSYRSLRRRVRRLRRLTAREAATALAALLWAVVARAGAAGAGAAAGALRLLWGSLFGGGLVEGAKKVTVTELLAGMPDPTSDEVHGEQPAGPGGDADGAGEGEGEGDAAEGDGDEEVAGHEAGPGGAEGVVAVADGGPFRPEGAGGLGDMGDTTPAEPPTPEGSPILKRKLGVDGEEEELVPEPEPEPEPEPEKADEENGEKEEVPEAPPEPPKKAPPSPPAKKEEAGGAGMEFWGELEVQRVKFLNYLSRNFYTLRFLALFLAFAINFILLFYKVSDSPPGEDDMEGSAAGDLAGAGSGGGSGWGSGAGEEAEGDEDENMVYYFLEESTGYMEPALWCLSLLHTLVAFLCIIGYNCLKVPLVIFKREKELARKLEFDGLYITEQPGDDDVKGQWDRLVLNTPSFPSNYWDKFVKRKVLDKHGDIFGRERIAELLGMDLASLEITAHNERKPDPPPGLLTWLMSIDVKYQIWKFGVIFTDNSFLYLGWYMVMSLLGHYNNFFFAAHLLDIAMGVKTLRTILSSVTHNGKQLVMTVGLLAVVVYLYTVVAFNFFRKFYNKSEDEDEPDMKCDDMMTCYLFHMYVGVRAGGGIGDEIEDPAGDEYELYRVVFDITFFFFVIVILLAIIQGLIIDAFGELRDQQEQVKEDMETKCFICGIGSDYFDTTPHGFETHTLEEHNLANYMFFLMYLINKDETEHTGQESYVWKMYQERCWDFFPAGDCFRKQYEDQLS

As to `C=C1CC[C@]2(O)[C@]3(C)C[C@]4(O)O[C@@]2([C@@H]1O)[C@]1(O)[C@@]3(O)[C@H](OC(=O)c2ccc[nH]2)[C@](O)(C(C)C)[C@@]14C` [DEHYDRORYANODINE], the Ratio with Musca domestica [1] worked out at 136; in assay [2] it was 91; in assay [3] it was 77; with Musca domestica [4], 90; in assay [5], 112.
For the molecule `CC(C)[C@@]1(O)[C@@H](OC(=O)c2ccc[nH]2)[C@]2(O)O[C@@]3(NO)[C@]45O[C@@](O)(C[C@@]2(C)[C@@]4(O)CC[C@H](C)[C@H]5O)[C@]31C`, the Ratio is 12 in the assay on Musca domestica [1]; 9 in assay [2]; 11 in assay [3]; 20 with Musca domestica [4]; 11 in assay [5].
Regarding `CC(C)[C@@]1(O)[C@@H](OC(=O)c2ccc[nH]2)/C(=N/OCc2ccccc2)[C@@]2(C)C[C@]3(O)O[C@]4(C(=O)[C@]13C)[C@H](O)[C@@H](C)CC[C@@]42O`, the Ratio in the assay with Musca domestica [1] stood at 1; in assay [2], 1.3; in assay [3], 0.94; in the assay on Musca domestica [4] it was 0.8; in assay [5], 2.1.
In the case of `CON[C@@]12O[C@@]3(O)[C@]45O[C@@](O)(C[C@@]1(C)[C@@]4(O)CC[C@H](C)[C@H]5O)[C@@]3(C)[C@@](O)(C(C)C)[C@H]2OC(=O)c1ccc[nH]1`, the Ratio in the assay with Musca domestica [1] was determined as 8; in assay [2], 23; in assay [3], 27; with Musca domestica [4], 13; in assay [5], 23.
On to `CC(C)[C@@]1(O)[C@@H](OC(=O)c2ccc[nH]2)[C@]2(NO)O[C@H]3[C@]45O[C@@](O)(C[C@@]2(C)[C@@]4(O)CC[C@H](C)[C@H]5O)[C@]31C`, for which the Ratio with Musca domestica [1] was found to be 100; in assay [2], 50; in assay [3], 43; with Musca domestica [4], 200; in assay [5], 67.
For the molecule `CC(C)[C@@]1(O)[C@@H](OC(=O)c2ccc[nH]2)[C@]2(NO)O[C@@]3(O)[C@]45O[C@@](O)(C[C@@]2(C)[C@@]4(O)CC[C@H](C)[C@H]5O)[C@]31C`, the Ratio was found to be 200 in the assay on Musca domestica [1]; 14 in assay [2]; 21 in assay [3]; 270 in the assay on Musca domestica [4]; 29 in assay [5].
Consider `C=C1CC[C@]2(O)[C@]3(C)C[C@]4(O)O[C@@]2([C@@H]1O)[C@]1(NNc2ccccc2)O[C@@]3(O)[C@H](OC(=O)c2ccc[nH]2)[C@](O)(C(C)C)[C@@]14C`, for which the Ratio in the assay on Musca domestica [1] is below 3; in assay [2], 2.6; in assay [3], 3.3; in the assay on Musca domestica [4], below 1.3; in assay [5] it was 3.
As for `CO/N=C1/[C@H](OC(=O)c2ccc[nH]2)[C@](O)(C(C)C)[C@@]2(C)C(=O)[C@]34O[C@@]2(O)C[C@@]1(C)[C@@]3(O)CC[C@H](C)[C@H]4O`, the Ratio in the assay on Musca domestica [1] came out at 12; in assay [2], 0.75; in assay [3] it was 0.7; in the assay on Musca domestica [4], 10; in assay [5], 0.86.
Take `C=C1CC[C@]2(O)[C@]3(C)C[C@]4(O)O[C@@]2([C@@H]1O)[C@]1(O)O[C@@]3(NN)[C@H](OC(=O)c2ccc[nH]2)[C@](O)(C(C)C)[C@@]14C`: the Ratio in the assay on Musca domestica [1] was 60; in assay [2], 11; in assay [3], 14; with Musca domestica [4], 50; in assay [5] it was 14.
As for `CON[C@@]12O[C@H]3[C@]45O[C@@](O)(C[C@@]1(C)[C@@]4(O)CC[C@H](C)[C@H]5O)[C@@]3(C)[C@@](O)(C(C)C)[C@H]2OC(=O)c1ccc[nH]1`, the Ratio in the assay on Musca domestica [1] was 20; in assay [2], 20; in assay [3] it was 28; in the assay with Musca domestica [4], 7; in assay [5], 34.
`CC(C)[C@@]1(O)[C@@H](OC(=O)c2ccc[nH]2)[C@@H]2O[C@@]3(O)[C@]45O[C@@](O)(C[C@@]2(C)[C@@]4(O)CC[C@H](C)[C@H]5O)[C@]31C`: the Ratio is 40 in the assay with Musca domestica [1]; 28 in assay [2]; 21 in assay [3]; 27 in the assay on Musca domestica [4]; 19 in assay [5].
